Results published in ChEMBL document CHEMBL1141950, “Rapamycin analogs with reduced systemic exposure” (Bioorg Med Chem Lett, 2005).

Experiments:
Rattus norvegicus [1] = organism: Rattus norvegicus; experiment: Efficacy in T-cell mediated inflammatory response by delayed type hypersensitivity model in Sprague-Dawley rat; format: functional
T-cell [2] = experiment: T-cell antiproliferative activity in human mixed lymphocyte reaction; format: functional, cell-based
Summary of the method: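 Human mixed lymphocyte reaction carried out in serum-containing medium; IC50 given as mean ± SEM for n determinations.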

T-cell [3] = experiment: Antiproliferative activity in Lewis rat lymph node cells in rat mixed lymphocyte reaction; format: functional, cell-based
Summary of the method: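 Rat mixed lymphocyte reaction run serum free: Lewis rat lymph node cells (responders) stimulated by Brown–Norway splenocytes; IC50 reported as mean ± SEM of n determinations.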

Rattus norvegicus [4] = organism: Rattus norvegicus; experiment: Efficacy in CD4+ T-cell mediated experimental autoimmune encephalomyelitis model in Lewis rat; format: functional
Summary of the method: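 Rat EAE induced by subcutaneous injection of homogenized isologous spinal cord in modified complete Freund's adjuvant; value reported with range and n.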

[5] = Tmax in male Sprague-Dawley rat administered with 2.5 mg/kg, po; format: ADME, organism-based; design: dose 2.5 mg/kg, route oral; settings: in vivo
[6] = AUC in male Sprague-Dawley rat administered with 2.5 mg/kg, po; format: ADME, organism-based; design: dose 2.5 mg/kg, route oral; settings: plasma
[7] = Cmax in male Sprague-Dawley rat administered with 2.5 mg/kg, po; format: ADME, organism-based; design: dose 2.5 mg/kg, route oral; settings: in vivo
Rattus norvegicus [8] = organism: Rattus norvegicus; experiment: Efficacy in T-cell mediated adjuvant arthritis model in Lewis rat; format: functional
[9] = Half life in human in a multiple dose escalation study; format: ADME, organism-based; settings: in vivo
[10] = Half life in male Sprague-Dawley rat administered with 2.5 mg/kg, po; format: ADME, organism-based; design: dose 2.5 mg/kg, route oral; settings: in vivo
[11] = Oral bioavailability in male Sprague-Dawley rat administered with 2.5 mg/kg, po; format: ADME, organism-based; settings: in vivo

| Tmax [5] [h] | AUC [6] [ng·h/mL] | Cmax [7] [ng/mL] | half-life [9] [h] | half-life [10] [h] | bioavailability [11] [%] | Structure (SMILES) | ED50 (Rattus norvegicus [1]) [mg/kg] | IC50 (T-cell [2]) [nM] | IC50 (T-cell [3]) [nM] | ED50 (Rattus norvegicus [4]) [mg/kg] | ED50 (Rattus norvegicus [8]) [mg/kg] |
| --- | --- | --- | --- | --- | --- | --- | --- | --- | --- | --- | --- |
| – | – | – | – | – | – | CO[C@H]1C[C@@H]2CC[C@@H](C)[C@@](O)(O2)C(=O)C(=O)N2CCCC[C@H]2C(=O)O[C@H]([C@H](C)C[C@@H]2CC[C@H](n3ncnn3)[C@H](OC)C2)CC(=O)[C@H](C)/C=C(\C)[C@@H](O)[C@@H](OC)C(=O)[C@H](C)C[C@H](C)/C=C/C=C/C=C/1C | 2 | 3.3 | 1500 | – | – |
| 0.5 | 559 | 50.8 | 63 | 33.4 | 43.2 | CO[C@H]1C[C@@H]2CC[C@@H](C)[C@@](O)(O2)C(=O)C(=O)N2CCCC[C@H]2C(=O)O[C@H]([C@H](C)C[C@@H]2CC[C@@H](O)[C@H](OC)C2)CC(=O)[C@H](C)/C=C(\C)[C@@H](O)[C@@H](OC)C(=O)[C@H](C)C[C@H](C)/C=C/C=C/C=C/1C [SIROLIMUS] | 0.5 | 1.6 | 2600 | 0.3 | 0.2 |
| 0.4 | 163 | 46.7 | 25 | 7.9 | 12.1 | CO[C@H]1C[C@@H]2CC[C@@H](C)[C@@](O)(O2)C(=O)C(=O)N2CCCC[C@H]2C(=O)O[C@H]([C@H](C)C[C@@H]2CC[C@H](n3cnnn3)[C@H](OC)C2)CC(=O)[C@H](C)/C=C(\C)[C@@H](O)[C@@H](OC)C(=O)[C@H](C)C[C@H](C)/C=C/C=C/C=C/1C [ZOTAROLIMUS] | 1.7 | 2 | 1400 | 1.2 | 0.7 |
| 0.4 | 132 | 29.7 | – | 8.7 | 6.2 | CO[C@H]1C[C@@H]2CC[C@@H](C)[C@@](O)(O2)C(=O)C(=O)N2CCCC[C@H]2C(=O)OC([C@H](C)C[C@@H]2CC[C@@H](OC(=O)N(C)OC)[C@H](OC)C2)CC(=O)[C@H](C)/C=C(\C)[C@@H](O)[C@@H](OC)C(=O)[C@H](C)C[C@H](C)/C=C/C=C/C=C/1C (stereo not given in full) | 0.4 | 5.9 | 2500 | 0.5 | 0.3 |
